Rows were chosen to be rich in hits. Some 1.9% of all compounds tested hit in one or more screens of this group.
RanGTP-Imp inh: disruptors of Ran-importin-beta complex formation – biochemical, FRET, CFP-Ran, YFP-importin-beta, homogeneous, primary screen. cell-free CFP-Ran/YFP-importin-beta FRET ratio. inhibition, % (no concentration beside the values). hit rate 1.1% among 300,000;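 active = more than half of the replicate wells show a fall in the fluorescence ratio signal beyond about 16%, limit read from the data, passing the limit was not always enough; inconclusive = exactly half of the replicate wells pass the set limit; inactive = fewer than half of replicates pass the limit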;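 also: 0% = DMSO wells and 100% = Ran loaded with GDP instead of GTP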
Tb hexokinase: T. brucei hexokinase 1 inhibition | recombinant TbHK1, G6PDH-coupled NADH A340 | inhibition, % at 10 µM | hit rate 0.11% among 220,000 | AID 1430;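 active = inhibition of 50% or more in the single-dose primary screen; inactive = inhibition below 50%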
Runt-CBFb FRET: Runt domain-CBFb interaction inhibition. Q01196+Q13951. Cerulean-Runt/Venus-CBFb FRET ratio 530/480, 1 h. inhibition, % at 20 µM. hit rate 0.46% among 220,000. AID 1496;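 active = inhibition over about 50% at 20 µM in the single-dose screen, limit read from the data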;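 also: 0% = DMSO wells and 100% = excess unlabeled CBFb competitor control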
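Buffer or medium: Tris pH 7.5 buffer with BSA. Assay system: Cerulean-labeled Runt domain protein. Amount: each fluorescent fusion protein 100 nM. Read-out basis: loss of energy transfer signal. Incubation: 1 h compound exposure, room temperature. Probe or stimulus: Venus-CBFb binding partner, 100 nM. Detection: FRET, excitation 422 nm, emission at 530 and 480 nm.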
Hck Nef HTS: blocks Nef-activated human Hck kinase; P08631; Recombinant Hck-YEEI plus Nef, Z-Lyte FRET kinase assay; inhibition, % at 20 µM; hit rate 0.68% among 220,000;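 active = Hck-Nef kinase inhibition above about 50%, limit read from the data; inactive = inhibition below that limit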;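 also: 0% = DMSO with Hck plus Nef and 100% = Hck alone without Nef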
Target sequence (P08631 whole entry, looked up): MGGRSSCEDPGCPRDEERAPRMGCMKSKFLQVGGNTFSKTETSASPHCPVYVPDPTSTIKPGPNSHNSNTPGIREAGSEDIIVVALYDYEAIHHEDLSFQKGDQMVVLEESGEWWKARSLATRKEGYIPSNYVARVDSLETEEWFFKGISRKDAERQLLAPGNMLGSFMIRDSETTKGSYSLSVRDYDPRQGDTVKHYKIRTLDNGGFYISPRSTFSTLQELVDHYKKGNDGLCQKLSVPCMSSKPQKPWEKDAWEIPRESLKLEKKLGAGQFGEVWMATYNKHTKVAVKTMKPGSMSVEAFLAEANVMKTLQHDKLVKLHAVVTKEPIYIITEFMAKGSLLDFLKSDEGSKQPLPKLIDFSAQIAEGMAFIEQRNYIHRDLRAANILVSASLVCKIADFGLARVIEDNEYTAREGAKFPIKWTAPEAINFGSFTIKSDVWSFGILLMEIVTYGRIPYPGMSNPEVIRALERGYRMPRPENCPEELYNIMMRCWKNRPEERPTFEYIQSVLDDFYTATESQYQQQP
Runt-SMMHC FRET: inhibitors of human RUNX1 Runt domain binding to CBFb-SMMHC; Q01196+Q13951; Cerulean-Runt/Venus-CBFb-SMMHC FRET ratio 530/480, 1 h; inhibition, % at 20 µM; hit rate 0.74% among 220,000;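 active = mean inhibition across duplicate retests at 20 µM reaching about 50%, limit read from the data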;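 also: 0% = DMSO wells and 100% = wells with excess untagged CBFb-SMMHC; inhibitors lower the FRET ratio by blocking Runt binding to CBFb-SMMHC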
* = called active by the depositor; ? = inconclusive; · = no result shown.

SMILES	RanGTP-Imp inh	Tb hexokinase	Runt-CBFb FRET	Hck Nef HTS	Runt-SMMHC FRET
Cc1ccc(CNc2ccc3c(c2)ncn3C(C)(C)C)cc1	36*	4	7	15	43
FC(F)(F)c1nnc2c(Sc3ccccn3)nc3ccccc3n12	8	-24	16	0	51*
CN(C)c1ncc(/C=C2/C(=O)NC(=S)N(C3CCCCC3)C2=O)cn1	·	-1	7	68*	13
CC(=O)Nc1ccc(Nc2c([N+](=O)[O-])c(=O)n(-c3ccccc3)c3ccccc23)cc1	8	1	0	20	-1
Clc1cccc(CN2CCSCC2)c1	2	·	·	·	·
CC(C)(C)c1ccc(S(=O)(=O)NCC(=O)N2CCCC2)cc1	-2	·	·	·	·
COC(=O)CCC(=O)NNC(=O)C1CC1(c1ccccc1)c1ccccc1 (stereo not drawn)	-1	·	·	·	·
CCC(C)(C(=O)NC1CCCC1)N(Cc1cccs1)C(=O)c1ccccn1 (stereo not drawn)	1	-1	-2	1	1
CCOCCOC(=O)C1=C(C)Nc2ccc(C)cc2S1	23*	-8	2	8	11
CN1CCc2c(sc(NC(=O)c3cc(Cl)sc3Cl)c2C(N)=O)C1	147*	·	·	·	·
Cc1ccc(C)c(C2NC(=O)c3ccccc3N2)c1 (stereo not drawn)	-1	-10	-2	28	6
CCc1nnc(NS(=O)(=O)c2ccc(NC(=S)NC(=O)/C=C/c3ccccc3)cc2)s1	-3	1	-4	5	-3
Cc1cc(C)c2nc3nc(C)c(C)cc3c(N)c2c1	14	1	19	7	92*
Cc1ccc(N2C(=S)N=C(Nc3ccccc3C)C23CCOC(C)(C)C3)cc1 (stereo not drawn)	0	-3	0	-1	0
O=C(O)CN1CCCCCC1=O	2	0	-1	24	-1
CC1CN(C(=S)Nc2cccc(Cl)c2)CC(C)O1 (stereo not drawn)	-3	·	·	·	·
C=CCNC(=O)c1nc2ccccc2s1	3	-2	0	11	-6
Cc1ccc2ncc(S(=O)(=O)c3ccccc3)c(N3CCCCC3C)c2c1 (stereo not drawn)	6	·	·	·	·
CC1CC1c1ccc(/C=C(\C#N)C(=O)Nc2cccc(Cl)c2Cl)o1 (stereo not drawn)	40*	-4	-20	2	-112
CCN(CC)c1ccc(/C=c2\sc3nc4ccccc4n3c2=O)c(O)c1	135*	6	20	68*	92*
CCC(C)C1Nc2ccc(C(=O)NCCc3ccc(OC)c(OC)c3)cc2NC1=O (stereo not drawn)	-2	·	·	·	·
CCOC(=O)N1CCN(Cc2ccc(OCC(O)CN3CCCCC3)cc2)CC1 (stereo not drawn)	-5	·	·	·	·
Cc1ccc(NC(NC(=O)OCCn2c([N+](=O)[O-])cnc2C)C(Cl)(Cl)Cl)cc1 (stereo not drawn)	18*	-5	0	1	-1
CC(Oc1ccc(Cl)cc1Cl)C(=O)NCCC1=CCCCC1 (stereo not drawn)	0	-2	-2	2	-6
Cc1cc(Cl)c2ccccc2n1	1	0	-1	1	-6
SMILES	RanGTP-Imp inh	Tb hexokinase	Runt-CBFb FRET	Hck Nef HTS	Runt-SMMHC FRET
COc1cc(CN2CCN(CCCc3ccccc3)CC2CCO)cc(OC)c1 (stereo not drawn)	27*	·	·	·	·
O=C(OCc1nc2ccccc2s1)c1cc2ccccc2oc1=O	3	-6	0	3	-1
Cc1nnsc1C(=O)Nc1ccc(S(=O)(=O)N2CCCC(C)C2)cc1 (stereo not drawn)	-2	·	·	·	·
COc1cc2cc(C(=O)Nc3ccccc3)c(N)nc2cc1OC	29*	-9	16	19	48
CSCC(C)N1CCC(n2nccc2NC(=O)c2ccc3c(c2)OCO3)CC1 (stereo not drawn)	11	·	·	·	·
COc1cccc(CNC(=O)CN2c3cccc4cccc(c34)S2(=O)=O)c1	2	·	·	·	·
O=C(Cn1c(=O)cnc2ccccc21)NC1CCC(O)CC1 (stereo not drawn)	-3	·	·	·	·
Cc1ccc(NS(=O)(=O)c2c(C)nc3sccn3c2=O)c(C)c1	-3	·	·	·	·
COc1ccc2c(C=Nc3c(C)n(C)n(-c4ccccc4)c3=O)c(O)n(Cc3ccco3)c(=O)c2c1	20*	-11	-10	1	-140
O=C(O)c1cc2ccc3ccccc3c2oc1=O	?	-7	28	9	97*
C=CCc1cccc2cc(C(=O)N3CCN(C(=O)c4ccccc4)CC3)c(=O)oc12	1	·	·	·	·
O=S(=O)(c1ccccc1)N1N=C(c2cccs2)CC1c1ccc(F)cc1 (stereo not drawn)	1	-2	-1	-2	-10
Cc1cccc(NC(=O)CN2C(=O)S/C(=C\c3ccc(O)c([N+](=O)[O-])c3)C2=O)c1	-7	3	-8	61*	0
COc1ccc(Cn2c(=N)c(C(=O)NCC3CCCO3)cc3c(=O)n4ccccc4nc32)cc1 (stereo not drawn)	23*	·	·	·	·
COc1ccc(C(=O)Nc2sc(C)c(-c3ccccc3)c2C#N)cc1OC	79*	-22	2	-11	6
COc1ccc2nc3cc(Cl)ccc3c(Nc3cc(C(C)C)c(O)cc3C)c2c1	115*	0	77*	5	50*
CCN1/C(=C/C=C/c2sc3ccccc3[n+]2CC)Sc2ccccc21	26*	·	·	·	·
COC(=O)c1c(NC(=O)C2CC2)sc2c1CCN(C(C)=O)C2	1	-13	0	7	-8
N=c1oc2ccc3ccccc3c2cc1-c1nc(-c2ccccc2)cs1	73*	-5	22	2	29
Cc1ccc(OCC(=O)Nc2cc(C(C)(C)C)on2)cc1C	4	·	·	·	·
CC(=O)c1ccc(NC(=O)c2ccc3nc(-c4ccco4)c(-c4ccco4)nc3c2)cc1	35*	-14	-4	0	-69
O=C(CCc1ccc(S(=O)(=O)N2CCOCC2)cc1)N1CCN(Cc2ccc3c(c2)OCO3)CC1	2	-10	-1	0	-2
N#CCc1nc(-c2cc3ccccc3oc2=O)cs1	177*	-26	3	20	0
O=c1oc2c(CN3CCOCC3)c(O)ccc2c2c1CCCC2	33*	-20	42	54*	66*
COc1cccc2[nH]c(C(=O)NN)c(N)c12	8	34	6	5	2
CC(C)CN(C(=O)COC(=O)CNC(=O)c1ccccc1F)c1c(N)n(Cc2ccccc2)c(=O)[nH]c1=O	8	·	·	·	·
CCCN1C(=O)/C(=C/c2c(N3CCNC(=O)C3CC(=O)OC)nc3c(C)cccn3c2=O)SC1=S (stereo not drawn)	·	-27	-105	-85	-269
COC(=O)C1=CN(C(C)C)C=C(C(=O)OC)C1c1cc(Br)c(OC)c(OC)c1	59*	-2	114*	61*	75*
CCCNc1nc2c(c(=O)n(C)c(=O)n2C)n1CCCc1ccccc1	-2	·	·	·	·

Screens: PubChem BioAssay, several laboratories
